Results from different studies.
Compare with care: the assays were run in different laboratories.

SMILES | target or system | test | system | setting | measurement | value
CCCCCc1nc(N)nc(N)c1OCCCOc1ccccc1CCC(=O)O | Mycobacterium avium | microbial growth, resazurin |  |  | MIC | 0.6 µg/mL
C=CC(=O)NC1CCN(c2ncc3ncnc(Nc4ccc(Oc5ccc6c(c5)ncn6C)c(C)c4)c3n2)CC1 | NCI-H520 | cell growth or viability |  |  | EC50 | 706 nM
CN(Cc1ccc(C(C)(C)C)cc1)Cc1cccc2ccccc12 | Trichophyton rubrum | microbial growth, disc diffusion | ATCC28188 | 0.064 µg/mL, 6 days | inhibition zone | ≥ 55 mm
CC(C)/N=c1\cc2n(-c3ccc(Cl)cc3)c3ccccc3nc-2cc1Nc1ccc(Cl)cc1 | Mycobacterium avium | microbial growth | ATCC700898 |  | MIC | 0.06 µM
Nc1nc(N)c(OCCCOc2ccccc2CCC(=O)O)c(C2CCNCC2)n1 | Mycobacterium avium | microbial growth, resazurin |  |  | MIC | 6.2 µg/mL
O=C(c1ccc(Oc2ccc3oc(=O)ccc3c2)c([N+](=O)[O-])c1)C(Cl)Cl | NCI-H1975 | cell growth or viability, MTT |  | 2.5 µM | inhibition | 61.6%
CO/N=c1\cc2n(-c3ccc(Cl)cc3)c3ccccc3nc-2cc1Nc1ccc(Cl)cc1 | Mycobacterium avium | microbial growth | ATCC700898 |  | MIC | 0.47 µM
COc1cccc2c1C(=O)c1c(O)c3c(c(O)c1C2=O)C[C@@](O)(C(=O)CO)C[C@@H]3O[C@H]1C[C@H](N)[C@H](O)[C@H](C)O1 | NCI-H1975 | cell growth or viability, MTT |  | 2.5 µM | inhibition | 97.7%
O=C(O)CO/N=c1\cc2n(-c3ccc(Cl)cc3)c3ccccc3nc-2cc1Nc1ccc(Cl)cc1 | Mycobacterium avium | microbial growth | ATCC700898 |  | MIC | 0.94 µM
CC(=O)OCCCOc1ccc(C(=O)C(Cl)Cl)cc1[N+](=O)[O-] | NCI-H1975 | cell growth or viability, MTT |  | 2.5 µM | inhibition | 78.2%
CCOC(=O)CNC(=O)CO/N=c1\cc2n(-c3ccc(Cl)cc3)c3ccccc3nc-2cc1Nc1ccc(Cl)cc1 | Mycobacterium avium | microbial growth |  | clinical isolate | MIC | > 30 µM
CC(=O)c1ccc(Oc2ccc(C(=O)C(Cl)Cl)cc2[N+](=O)[O-])cc1 | NCI-H1975 | cell growth or viability, MTT |  | 2.5 µM | inhibition | 85.2%
O=C(CO/N=c1\cc2n(-c3ccc(Cl)cc3)c3ccccc3nc-2cc1Nc1ccc(Cl)cc1)NCc1ccc(C(F)(F)F)cc1 | Mycobacterium avium | microbial growth | ATCC700898 |  | MIC | > 30 µM
CC(=O)Nc1ccc(Oc2ccc(C(=O)C(Cl)Cl)cc2[N+](=O)[O-])cc1Cl | NCI-H1975 | cell growth or viability, MTT |  | 2.5 µM | inhibition | 96.5%
O/N=c1\cc2n(-c3ccc(Cl)cc3)c3ccccc3nc-2cc1Nc1ccc(Cl)cc1 | Mycobacterium avium | microbial growth |  | clinical isolate | MIC | > 30 µM
NCCCc1nc(N)nc(N)c1OCCCOc1ccccc1CCC(=O)O | Mycobacterium avium | microbial growth, resazurin |  |  | MIC | 12.9 µg/mL
CN(Cc1ccc(C2(C(F)(F)F)CC2)cc1)Cc1cccc2ccccc12 | Trichophyton rubrum | microbial growth, disc diffusion | ATCC28188 | 0.256 µg/mL, 6 days | inhibition zone | ≥ 55 mm
O=C(c1ccc(Oc2ccc3cc(Br)ccc3c2Cl)c([N+](=O)[O-])c1)C(Cl)Cl | NCI-H1975 | cell growth or viability, MTT |  | 2.5 µM | inhibition | 85.4%
Nc1nc(N)c(OCCCOc2ccccc2CCC(=O)O)c(-c2ccccc2C(F)(F)F)n1 | Mycobacterium avium | microbial growth, resazurin |  |  | MIC | 3.6 µg/mL
